In ChEMBL document CHEMBL3817843, “Understanding Oxadiazolothiazinone Biological Properties: Negative Inotropic Activity versus Cytochrome P450-Mediated Metabolism” (J Med Chem, 2016):
The source made the active and inactive calls. The rule behind the calls is not given here.

Columns and labels:
Cytochrome P450 1A2 = target: T1, Cytochrome P450 1A2 (Homo sapiens, UniProt P05177); test: Inhibition of CYP1A2 in human liver microsomes using phenacetin as substrate after 30 mins by LC-MS analysis
T1 sequence (P05177 whole entry): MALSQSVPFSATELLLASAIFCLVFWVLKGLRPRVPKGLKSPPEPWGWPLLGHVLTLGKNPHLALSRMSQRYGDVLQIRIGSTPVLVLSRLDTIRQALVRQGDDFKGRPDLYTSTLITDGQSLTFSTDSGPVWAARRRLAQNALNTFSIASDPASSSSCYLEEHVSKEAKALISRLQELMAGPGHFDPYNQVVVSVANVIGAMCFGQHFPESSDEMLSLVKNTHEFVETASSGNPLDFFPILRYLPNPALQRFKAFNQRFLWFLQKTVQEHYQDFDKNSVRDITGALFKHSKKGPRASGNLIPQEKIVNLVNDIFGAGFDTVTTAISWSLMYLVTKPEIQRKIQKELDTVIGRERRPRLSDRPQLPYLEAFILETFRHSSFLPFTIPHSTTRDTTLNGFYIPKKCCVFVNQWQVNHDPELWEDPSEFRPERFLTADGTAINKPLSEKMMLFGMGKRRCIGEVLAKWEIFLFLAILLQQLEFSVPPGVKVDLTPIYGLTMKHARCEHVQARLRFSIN

Aorta [1] = test: Vasorelaxant activity in potassium depolarized guinea pig aorta assessed as inhibition of calcium-induced contraction at 10^-6 M preincubated for 30 mins followed by 0.5 uM nifedipine addition; type: functional, Cavia porcellus; design: scale not given: the % may be the effect or the level left
In short: (§1)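 K+-depolarized (80 mM) guinea pig aortic strips contracted with calcium. Compound at 1 μM added 30 min before diltiazem, verapamil or nifedipine. Response expressed as percent change from control. Data given as mean ±, Student's t test.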

[2] = target: Voltage-gated L-type calcium channel (Rattus norvegicus, UniProt P22002+Q02485+P27732); test: Displacement of [3H]Verapamil from LTCC PAA site in Sprague-Dawley rat cardiomyocytes after 60 mins by liquid scintillation counting analysis; type: cell-based
In short: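 Frozen pooled cardiomyocytes (at least three animals) resuspended in 50 mmol/L Tris-HCl pH 7.4, 0.15−0.3 mg protein/tube, 25 °C for 60 min. [3H]verapamil 0.5 nM displaced by unlabeled compound (0.1 nM−0.1 mM). Nonspecific binding defined with 0.1 mM verapamil. GF/C filtration, two washes with 20 mmol/L Tris-HCl, liquid scintillation counting, duplicate measurements.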

Left cardiac atrium [3] = test: Negative inotropic activity in potassium depolarized guinea pig left atrium assessed as reduction in developed tension at 10^-8 M preincubated for 30 mins followed by 10^-6 M verapamil addition; type: functional, Cavia porcellus; design: scale not given: the % may be the effect or the level left
Aorta [4] = test: Vasorelaxant activity in potassium depolarized guinea pig aorta assessed as inhibition of calcium-induced contraction at 10^-6 M preincubated for 30 mins followed by 50 uM diltiazem addition; type: functional, Cavia porcellus; design: scale not given: the % may be the effect or the level left; in short: as §1
Cytochrome P450 2C9 = Cytochrome P450 2C9 (Homo sapiens, UniProt P11712); test: Inhibition of CYP2C9 in human liver microsomes using tolbutamide as substrate after 20 mins by LC-MS analysis
Sequence of Cytochrome P450 2C9 (P11712 whole entry): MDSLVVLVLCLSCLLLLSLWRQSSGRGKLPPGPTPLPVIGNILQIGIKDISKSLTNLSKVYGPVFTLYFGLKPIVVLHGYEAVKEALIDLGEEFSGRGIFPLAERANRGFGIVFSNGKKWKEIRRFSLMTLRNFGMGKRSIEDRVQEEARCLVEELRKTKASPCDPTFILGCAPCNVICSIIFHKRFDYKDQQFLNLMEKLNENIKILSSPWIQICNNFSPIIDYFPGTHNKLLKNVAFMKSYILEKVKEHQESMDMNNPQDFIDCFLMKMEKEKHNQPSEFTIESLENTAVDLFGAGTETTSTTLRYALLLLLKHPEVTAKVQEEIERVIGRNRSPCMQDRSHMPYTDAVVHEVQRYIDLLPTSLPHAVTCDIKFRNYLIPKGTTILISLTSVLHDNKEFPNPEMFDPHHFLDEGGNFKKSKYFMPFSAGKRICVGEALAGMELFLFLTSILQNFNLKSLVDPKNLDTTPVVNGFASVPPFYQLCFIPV

Aorta [5] = test: Vasorelaxant activity in potassium depolarized guinea pig aorta assessed as IC50 for diltiazem at 10^-8 M preincubated for 30 mins followed diltiazem addition; type: functional, tissue-based; conditions: Cavia porcellus
Left cardiac atrium [6] = test: Negative inotropic activity in potassium depolarized guinea pig left atrium assessed as reduction in developed tension at 10^-8 M after 30 mins; type: functional; conditions: Cavia porcellus
Aorta [7] = test: Vasorelaxant activity in potassium depolarized guinea pig aorta assessed as inhibition of calcium-induced contraction at 10^-8 M preincubated for 30 mins followed by 5 uM verapamil addition; type: functional, Cavia porcellus; design: scale not given: the % may be the effect or the level left
Aorta [8] = test: Vasorelaxant activity in potassium depolarized guinea pig aorta assessed as relaxation of calcium-induced contraction at 10^-6 M after 30 mins; type: functional, tissue-based; conditions: Cavia porcellus
In short: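 Guinea pig aortic strips depolarized with K+ (80 mM). Calcium-induced contraction measured; inhibition expressed as percent change from control, n = 3−5.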

Aorta [9] = test: Inhibition of verapamil-induced vasorelaxant activity in potassium depolarized guinea pig aorta assessed as relaxation of calcium-induced contraction at 10^-6 M preincubated for 30 mins followed by verapamil addition; type: functional, tissue-based; conditions: Cavia porcellus; in short: as §1
in vitro = conditions: human, liver microsomes
Aorta [10] = test: Inhibition of verapamil-induced vasorelaxant activity in potassium depolarized guinea pig aorta assessed as relaxation of calcium-induced contraction at 10^-8 M preincubated for 30 mins followed by verapamil addition; type: functional, tissue-based; conditions: Cavia porcellus
Left cardiac atrium [11] = test: Negative inotropic activity against potassium depolarized guinea pig left atrium assessed as decrease in verapamil EC50 at 10^-8 M preincubated for 30 mins followed by verapamil addition relative to control; type: functional, Cavia porcellus
In short: (§2)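 Isolated guinea pig left atria, electrically driven at 1 Hz. The pretreatment agent (0.01 μM) was added to the bath 30 min before the L-type calcium channel blocker. Blocker concentration–response curves were then run to obtain the negative inotropic EC50, which was compared with the EC50 for the blocker alone. Data were compared by Student's t test.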

Aorta [12] = test: Vasorelaxant activity in potassium depolarized guinea pig aorta assessed as inhibition of calcium-induced contraction at 10^-6 M preincubated for 30 mins followed by 10^-5 M verapamil addition; type: functional, Cavia porcellus; design: scale not given: the % may be the effect or the level left; in short: as §1
Left cardiac atrium [13] = test: Potentiation of diltiazem-induced negative inotropic activity in potassium depolarized guinea pig left atrium assessed as reduction in developed tension at 10^-8 M preincubated for 30 mins followed by diltiazem addition; type: functional; conditions: Cavia porcellus
In short: (§3)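 Guinea pig left atria driven at 1 Hz. Pretreated with compound at 0.01 μM, added 30 min before diltiazem, verapamil or nifedipine. Blocker concentration−response curves analysed by probit (Litchfield and Wilcoxon), n = 6−7. Data given as mean ±, Student's t test.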

Left cardiac atrium [14] = test: Negative inotropic activity in potassium depolarized guinea pig left atrium assessed as reduction in developed tension at 10^-8 M preincubated for 30 mins followed by 5 uM diltiazem addition; type: functional, Cavia porcellus; design: scale not given: the % may be the effect or the level left
Left cardiac atrium [15] = test: Potentiation of verapamil-induced negative inotropic activity in potassium depolarized guinea pig left atrium assessed as reduction in developed tension at 10^-8 M preincubated for 30 mins followed by verapamil addition; type: functional; conditions: Cavia porcellus; in short: as §3
Aorta [16] = test: Inhibition of nifedipine-induced vasorelaxant activity in potassium depolarized guinea pig aorta assessed as relaxation of calcium-induced contraction at 10^-8 M preincubated for 30 mins followed by nifedipine addition; type: functional, tissue-based; conditions: Cavia porcellus
Aorta [17] = test: Vasorelaxant activity in potassium depolarized guinea pig aorta assessed as inhibition of calcium-induced contraction at 10^-8 M preincubated for 30 mins followed by 50 uM diltiazem addition; type: functional, Cavia porcellus; design: scale not given: the % may be the effect or the level left
Left cardiac atrium [18] = test: Negative inotropic activity against potassium depolarized guinea pig left atrium assessed as decrease in diltiazem EC50 at 10^-8 M preincubated for 30 mins followed by diltiazem addition relative to control; type: functional, Cavia porcellus; in short: as §2
Cytochrome P450 3A4 [19] = target: T2, Cytochrome P450 3A4 (Homo sapiens, UniProt P08684); test: Inhibition of CYP3A4 in human liver microsomes using testosterone as substrate after 5 mins by LC-MS analysis
T2 sequence (P08684 whole entry): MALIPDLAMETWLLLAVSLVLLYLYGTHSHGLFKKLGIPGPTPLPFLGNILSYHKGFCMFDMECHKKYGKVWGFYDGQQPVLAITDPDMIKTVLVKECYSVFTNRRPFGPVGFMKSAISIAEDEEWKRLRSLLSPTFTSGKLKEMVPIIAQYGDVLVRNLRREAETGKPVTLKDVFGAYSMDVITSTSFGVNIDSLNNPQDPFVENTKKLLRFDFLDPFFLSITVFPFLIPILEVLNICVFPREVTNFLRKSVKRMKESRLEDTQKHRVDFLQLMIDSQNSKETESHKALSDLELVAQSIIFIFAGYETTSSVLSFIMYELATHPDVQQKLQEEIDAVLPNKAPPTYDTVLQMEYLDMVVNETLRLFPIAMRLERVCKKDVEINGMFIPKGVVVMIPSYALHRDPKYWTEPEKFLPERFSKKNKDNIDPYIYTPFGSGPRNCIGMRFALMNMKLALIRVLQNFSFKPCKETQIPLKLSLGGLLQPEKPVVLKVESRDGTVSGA

Left cardiac atrium [20] = test: Negative inotropic activity in potassium depolarized guinea pig left atrium assessed as EC50 for verapamil at 10^-8 M preincubated for 30 mins followed by verapamil addition; type: functional; conditions: Cavia porcellus; in short: as §3
Left cardiac atrium [21] = test: Negative inotropic activity in potassium depolarized guinea pig left atrium assessed as EC50 for nifedipine at 10^-8 M preincubated for 30 mins followed by nifedipine addition; type: functional; conditions: Cavia porcellus; in short: as §3
Cytochrome P450 3A4 [22] = target: T2, Cytochrome P450 3A4; test: Inhibition of CYP3A4 in human liver microsomes using midazolam as substrate after 4 mins by LC-MS analysis
Liver microsome = test: Stability in human liver microsomes at 1 uM after 2 to 60 mins by LC-MS analysis in absence of NADPH

CCOC1(c2ccc(Br)cc2)SC=C(C)n2c1noc2=O (configuration not stated)
IC50 (Cytochrome P450 1A2): 2.9 µM | Activity (Aorta [1]): 11% | IC50 [2]: 18.3 µM | inhibition (INH) ([2]; rat, 1 h): Dose-dependent effect | Activity (Left cardiac atrium [3]): 95% | Activity (Aorta [4]): 18% | IC50 (Cytochrome P450 2C9): 18.4 µM | IC50 (Aorta [5]): 0.47 µM | Activity (Left cardiac atrium [6]): inactive | Activity (Aorta [7]): 20% | inhibition (Aorta [8]): inactive | inhibition (Aorta [9]): Active | microsomal CLint at 1 µM (in vitro): 53 µL/min/mg | inhibition (Aorta [10]): Active | fold change (FC) (Left cardiac atrium [11]): 12 | Activity (Aorta [12]): 36% | Activity (Left cardiac atrium [13]): Active | Activity (Left cardiac atrium [14]): 92% | Activity (Left cardiac atrium [15]): Active | inhibition (Aorta [16]): Active | Activity (Aorta [17]): 64% | fold change (FC) (Left cardiac atrium [18]): 3.3 | IC50 (Cytochrome P450 3A4 [19]): 19.2 µM | EC50 (Left cardiac atrium [20]): 0.05 µM | EC50 (Left cardiac atrium [21]): 0.022 µM | IC50 (Cytochrome P450 3A4 [22]): > 20 µM | Stability (Liver microsome): Stable
